Data taken from ChEMBL document CHEMBL1795297, “Design, synthesis and molecular docking studies of novel triazole as antifungal agent” (2011).
Values after ≈ are worked out from the molar mass of the structure shown.

How the values were obtained:
Assay type in all cases: functional
[1] = tested on: Candida albicans; assay: Ratio of voriconazole MIC80 to compound MIC80 for Candida albicans ATCC Y0109
[2] = tested on: Aspergillus fumigatus; assay: Antifungal activity against Aspergillus fumigatus clinical isolate by micro-broth dilution method
Outline: (§1)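 Clinical isolate. MIC by broth microdilution following the NCCLS M27-A2 reference method for yeasts. Compounds were dissolved in DMSO, serially diluted in growth medium, inoculated and incubated at 35 °C. MIC80 is the first well with about 80% less growth than the drug-free well. Each test was run three times and the mean of replicates reported.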

[3] = tested on: Candida albicans; assay: Antifungal activity against Candida albicans ATCC Y0109 after 24 hrs by micro-broth dilution method; conditions: ATCC Y0109, 24 h
Outline: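 ATCC quality-control strain, tested in every assay. NCCLS M27-A2 broth microdilution. Compounds were dissolved in DMSO, serially diluted in growth medium, inoculated and incubated at 35 °C, with growth read at 24 h. MIC80 is the first well with about 80% growth reduction relative to the drug-free control. Each test was run three times and the mean of replicates taken.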

[4] = tested on: Cryptococcus neoformans; assay: Antifungal activity against Cryptococcus neoformans ATCC BLS108 after 72 hrs by micro-broth dilution method; conditions: ATCC BLS108, 72 h
Outline: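 Quality-control ATCC strain included in each assay. Microbroth dilution per NCCLS M27-A2. DMSO-dissolved compounds were serially diluted in growth medium, inoculated and held at 35 °C, with MIC read at 72 h. MIC80 is the first well showing about 80% growth reduction versus the drug-free well. Tests were done in triplicate and the mean reported.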

[5] = tested on: Candida tropicalis; assay: Antifungal activity against Candida tropicalis clinical isolate by micro-broth dilution method; outline: as §1
[6] = tested on: Candida parapsilosis; assay: Antifungal activity against Candida parapsilosis clinical isolate by micro-broth dilution method; conditions: Lodderomyces parapsilosis; outline: as §1
[7] = Antifungal activity against Fonsecaea compacta clinical isolate by micro-broth dilution method; outline: as §1
[8] = tested on: Nannizzia gypsea; assay: Antifungal activity against Microsporum gypseum clinical isolate by micro-broth dilution method; outline: as §1
[9] = tested on: Trichophyton rubrum; assay: Antifungal activity against Trichophyton rubrum clinical isolate by micro-broth dilution method; outline: as §1

Row | Structure (SMILES) | MIC80 [2] [µg/mL] | MIC80 [3] [µg/mL] | MIC80 [4] [µg/mL] | MIC80 [5] [µg/mL] | MIC80 [6] [µg/mL] | MIC80 [7] [µg/mL] | MIC80 [8] [µg/mL] | MIC80 [9] [µg/mL] | Ratio [1]
1 | O=C(/C=C/c1ccccc1)Nc1ccc(N2CCN(CC(O)(Cn3cncn3)c3ccc(F)cc3F)CC2)c(C(F)(F)F)c1 (stereo unspecified) | 4 (≈ 6.53 µM) | 0.00097 (≈ 0.00158 µM) | 0.25 (≈ 0.408 µM) | – | – | – | – | – | 16
2 | CCCCCCC(=O)Nc1ccc(N2CCN(CC(O)(Cn3cncn3)c3ccc(F)cc3F)CC2)c(C(F)(F)F)c1 (stereo unspecified) | > 64 | 1 (≈ 1.68 µM) | 1 (≈ 1.68 µM) | 4 (≈ 6.73 µM) | 4 (≈ 6.73 µM) | 16 (≈ 26.9 µM) | 4 (≈ 6.73 µM) | 4 (≈ 6.73 µM) | –
3 | CC(C)(C)c1ccc(C(=O)Nc2ccc(N3CCN(CC(O)(Cn4cncn4)c4ccc(F)cc4F)CC3)c(C(F)(F)F)c2)cc1 (stereo unspecified) | > 64 | 4 (≈ 6.22 µM) | 0.25 (≈ 0.389 µM) | 1 (≈ 1.56 µM) | 0.25 (≈ 0.389 µM) | 4 (≈ 6.22 µM) | 4 (≈ 6.22 µM) | 4 (≈ 6.22 µM) | –

Continued, in another order:

Row | MIC80 [2] [µg/mL] | MIC80 [3] [µg/mL] | MIC80 [4] [µg/mL] | MIC80 [5] [µg/mL] | MIC80 [6] [µg/mL] | MIC80 [7] [µg/mL] | MIC80 [8] [µg/mL] | MIC80 [9] [µg/mL] | Structure (SMILES) | Ratio [1]
4 | 4 (≈ 6.44 µM) | 4 (≈ 6.44 µM) | > 64 | 1 (≈ 1.61 µM) | 0.25 (≈ 0.403 µM) | 4 (≈ 6.44 µM) | 0.25 (≈ 0.403 µM) | 4 (≈ 6.44 µM) | O=C(Nc1ccc(N2CCN(CC(O)(Cn3cncn3)c3ccc(F)cc3F)CC2)c(C(F)(F)F)c1)c1ccc(Cl)cc1 (stereo unspecified) | –
5 | 64 (≈ 107 µM) | 1 (≈ 1.67 µM) | 1 (≈ 1.67 µM) | 1 (≈ 1.67 µM) | 0.25 (≈ 0.416 µM) | 16 (≈ 26.6 µM) | 1 (≈ 1.67 µM) | 4 (≈ 6.66 µM) | Cc1ccc(C(=O)Nc2ccc(N3CCN(CC(O)(Cn4cncn4)c4ccc(F)cc4F)CC3)c(C(F)(F)F)c2)cc1 (stereo unspecified) | –
